This is an account of results in ChEMBL document CHEMBL1671863, “Inhibition of OXA-1 beta-lactamase by penems” (Antimicrob Agents Chemother, 2008).

Activity calls are given as the source filed them. No cut-off for these calls is given here.

Test [1] is described as follows: Ratio of Kcat to Kinact for beta-lactamase OXA-1 expressed in Escherichia coli BL21 (DE3) using nitrocefin substrate by spectrophotometry. An outline of the steps: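 Partition ratio kcat/kinact set by turnover number: purified OXA-1 (40 μM) mixed 1:1 with inhibitor, 23°C, 50 mM sodium phosphate plus 20 mM bicarbonate, nitrocefin as reporter; inactivation followed up to 900 s and recovery of activity checked to 24 h.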

The nature of test [2]: Inhibition of beta-lactamase OXA-1 expressed in Escherichia coli BL21 (DE3) using nitrocefin substrate by spectrophotometry. An outline of the steps:
(§1)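 Periplasmic OXA-1 (IPTG-induced, purified by isoelectric focusing ± gel filtration) assayed at 23°C in 50 mM sodium phosphate with 20 mM bicarbonate; 18 nM enzyme, 75 μM nitrocefin read at 482 nm with rising inactivator (penems 50–1,100 nM, tazobactam 50–3,000 μM). kobs from time-course fits plotted against inhibitor concentration gave kinact, then Ki.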

Test [3] is described as follows: Ratio of Kinact to Ki for beta-lactamase OXA-1 expressed in Escherichia coli BL21 (DE3) using nitrocefin substrate by spectrophotometry. A digest of the protocol: as §1
The nature of test [4]: Inhibition of beta-lactamase OXA-1 expressed in Escherichia coli DH10B assessed as reduction of piperacillin MIC at 4 mg/L. An outline of the steps: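 E. coli DH10B carrying plasmid RGN238 blaOXA-1 tested by agar dilution on Luria Bertani agar, 10⁴ CFU/spot from a Steers replicator; inhibitor held fixed at 4 μg/ml while piperacillin was raised in doubling dilutions.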
Test [5] is described as follows: Binding affinity to beta-lactamase OXA-1 expressed in Escherichia coli BL21 (DE3) assessed as compound-enzyme covalent attachment by electrospray ionization mass spectrometry. A digest of the protocol:
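Purified OXA-1 (40 μM) incubated 15 min with 1.2 mM inhibitor (30:1 inhibitor:enzyme) in 20 mM diethanolamine, pH 8.6; protein diluted in acetonitrile-1% formic acid to 10 μM and analysed intact by nanospray ESI-QTOF MS; deconvoluted spectra compared with apo enzyme (theoretical mass 28,132 Da).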

Broadly, the Ki is a measure of affinity in units of concentration, obtained from inhibition or displacement. Lower therefore signals tighter binding. As for `C[C@]1(Cn2ccnn2)[C@H](C(=O)O)N2C(=O)C[C@H]2S1(=O)=O` [TAZOBACTAM], the Ratio in test [1] is 349. In test [2], this compound showed a Ki of 80000 nM and a Kinact of 0.12 s⁻¹. In addition, in test [3], the Ratio is 0.0015 µM⁻¹ s⁻¹.
In the case of `O=C(O)C1=CS[C@@H]2/C(=C\c3cc4n(n3)CSC4)C(=O)N12` [PENEM-1], the inhibition result in test [4] and in test [5] was “Active” each time. Also, the figures for the Ratio in test [1] and in test [3] were 0 and 2.9 µM⁻¹ s⁻¹, respectively. The compound also showed a Ki in test [2] of 45 nM. In test [2], this compound showed a Kinact of 0.13 s⁻¹.
As for `O=C(O)C1=CS[C@@H]2/C(=C\c3cc4n(n3)CSCC4)C(=O)N12` [PENEM-2], the inhibition entry in test [4] and in test [5] was “Active” throughout. The figures for the Ratio in test [1] and in test [3] were 0 and 9.2 µM⁻¹ s⁻¹, respectively. In test [2], the affinity, expressed as Ki, was 12 nM. In addition, the Kinact in test [2] is 0.11 s⁻¹.
